Assay results published in PMC5769151 (Journal of medicinal chemistry, 2015).

Experiments:
μ opioid receptor (MOR) = type: binding
NK1R [1] = target: T1, NK1R (Homo sapiens, UniProt P25103); assay: hNK1/CHO cell membrane radioligand binding assay; conditions: binding ratio human/rat NK1
Target sequence in this assay (P25103 whole entry): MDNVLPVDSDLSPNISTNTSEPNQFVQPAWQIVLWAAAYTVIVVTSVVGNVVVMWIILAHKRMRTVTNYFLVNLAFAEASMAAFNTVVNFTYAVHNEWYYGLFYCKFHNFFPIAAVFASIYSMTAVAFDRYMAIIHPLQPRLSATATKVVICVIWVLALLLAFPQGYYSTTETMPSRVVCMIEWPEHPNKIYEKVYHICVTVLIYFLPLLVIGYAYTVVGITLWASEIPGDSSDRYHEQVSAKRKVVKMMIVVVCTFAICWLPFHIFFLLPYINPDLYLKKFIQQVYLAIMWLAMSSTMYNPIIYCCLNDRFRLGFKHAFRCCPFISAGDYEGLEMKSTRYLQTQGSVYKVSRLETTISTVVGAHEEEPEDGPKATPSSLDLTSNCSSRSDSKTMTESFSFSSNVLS

GPI (MOR) = assay: Guinea pig isolated ileum; type: cell-based; conditions: IC50 μ / IC50 δ
Outline: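 Male Hartley guinea pig ileum LMMP (0.1 Hz, 0.4 ms) and male ICR mouse vasa deferentia (0.5 g tension, Mg-free Krebs, 37 °C, O2/CO2 95:5; 0.1 Hz single pulses, 2.0 ms), electrically stimulated at supramaximal voltage.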

GPI/LMMP (NK1R) = GPI/LMMP (NK1R) (Cavia porcellus, UniProt P30547); assay: GPI/LMMP functional assay at NK1R; type: cell-based, guinea pig; conditions: at the concentration printed in the cell
GPI/LMMP (NK1R), sequence (P30547 whole entry): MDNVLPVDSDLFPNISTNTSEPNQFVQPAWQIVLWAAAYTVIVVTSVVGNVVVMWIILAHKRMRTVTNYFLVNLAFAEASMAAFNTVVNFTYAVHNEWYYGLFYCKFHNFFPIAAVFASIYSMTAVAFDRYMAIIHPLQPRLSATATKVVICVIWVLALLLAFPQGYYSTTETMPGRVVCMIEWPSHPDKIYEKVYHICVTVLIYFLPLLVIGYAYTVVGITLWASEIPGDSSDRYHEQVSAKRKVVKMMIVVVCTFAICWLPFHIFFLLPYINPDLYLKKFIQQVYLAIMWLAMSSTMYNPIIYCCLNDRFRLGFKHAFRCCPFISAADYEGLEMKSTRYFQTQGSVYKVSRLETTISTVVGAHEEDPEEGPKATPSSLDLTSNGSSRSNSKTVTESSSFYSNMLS

MOR = MOR (Homo sapiens, UniProt P35372); type: cell-based
MOR, sequence (P35372 whole entry): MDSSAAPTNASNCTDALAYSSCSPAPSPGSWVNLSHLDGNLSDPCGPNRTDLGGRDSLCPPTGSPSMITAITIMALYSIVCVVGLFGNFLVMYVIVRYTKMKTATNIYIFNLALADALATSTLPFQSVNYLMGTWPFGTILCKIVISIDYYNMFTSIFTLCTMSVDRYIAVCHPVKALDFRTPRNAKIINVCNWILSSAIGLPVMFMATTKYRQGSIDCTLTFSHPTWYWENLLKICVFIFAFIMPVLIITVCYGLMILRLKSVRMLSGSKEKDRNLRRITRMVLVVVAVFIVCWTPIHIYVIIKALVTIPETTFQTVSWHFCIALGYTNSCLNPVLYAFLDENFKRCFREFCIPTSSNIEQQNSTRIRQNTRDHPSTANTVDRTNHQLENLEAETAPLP

NK1R [2] = target: T1, NK1R; type: cell-based
Target sequence in this assay (P25103 whole entry, species assumed): as the sequence (P25103 whole entry) above

With Cc1cc(O)cc(C)c1C[C@H](N)C(=O)N[C@H](C)C(=O)NCC(=O)N[C@@H](Cc1ccccc1)C(=O)N1CCC[C@H]1C(=O)N[C@@H](CC(C)C)C(=O)N[C@@H](Cc1c[nH]c2ccccc12)C(=O)NCc1cc(C(F)(F)F)cc(C(F)(F)F)c1 [ligand 4] the “Ki^μ/Ki^δ” value (μ opioid receptor (MOR); binding ratio MOR/DOR) was 3/1, the “log[IC50±] (MOR)” value (μ opioid receptor (MOR); log IC50 from nonlinear regression, MOR binding) was −8.63 ± 0.04 and the “Ki^hNK1/Ki^rNK1” value (NK1R [1]) was 1/19. For the same compound, the “GPI/MVD IC50 ratio” value (GPI (MOR)) was 26/1, the “GPI/LMMP (NK1R) agonism” value (GPI/LMMP (NK1R)) was “none at 100 nM” and the “MOR/DOR IC50 ratio (cAMP assay)” value (MOR) was 6/1. The Kb (NK1R [2]) was 11 ± 10 nM.
